ChEMBL document CHEMBL1152792, “Synthesis and anticonvulsant activity of amino acid-derived sulfamides” (J Med Chem, 2009)
The source made the active and inactive calls. No cut-off for these calls is given here.

The molecules below were run on Mus musculus (assay: Anticonvulsant activity in albino mouse at 30 mg/kg, ip after 0.5 hrs by MES test). Settings: not given.
Format: functional, organism-based
Parameters: dose 30 mg/kg
How it was run: (§1)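 NIH Anticonvulsant Drug Development (ADD) program phase I screen in adult male albino mice (18–23 g). Compound given ip in 30% PEG 400 and 10% water at 0.01 mL/g body weight. Seizures were induced electrically (MES) or chemically (PTZ), and animals were tested 0.5 and 4 h after dosing. Result scored as protected/tested animals.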
For `COC(=O)[C@@H](NS(=O)(=O)N[C@H](C(=O)OC)C(C)C)C(C)C`, the Activity was “inactive”. For `CCCC(CCC)CN(C(=O)OC(C)(C)C)S(=O)(=O)NCCC(=O)OC`, the Activity was “inactive”. With `COC(=O)[C@@H](C)NS(=O)(=O)NC(=O)OC(C)(C)C` the Activity was “inactive”.

The molecules below were run on Mus musculus (assay: Anticonvulsant activity in albino mouse at 100 mg/kg, ip after 0.5 hrs by MES test). Settings: not given.
Format: functional, organism-based
Parameters: dose 100 mg/kg
How it was run: as §1
For `CCCC(CCC)CN(C(=O)OC(C)(C)C)S(=O)(=O)NCCC(=O)OC`, the Activity was “inactive”. In the case of `COC(=O)[C@@H](C)NS(=O)(=O)NC(=O)OC(C)(C)C`, the Activity is reported as “inactive”.

What follows are molecules tested on Mus musculus (assay: Anticonvulsant activity in albino mouse at 300 mg/kg, ip after 0.5 hrs by MES test). Settings: not given.
Format: functional, organism-based
Parameters: dose 300 mg/kg
How it was run: as §1
In the case of `CCCC(CCC)CN(C(=O)OC(C)(C)C)S(=O)(=O)NCCC(=O)OC`, the Activity is reported as “inactive”. For `COC(=O)[C@@H](C)NS(=O)(=O)NC(=O)OC(C)(C)C`, the Activity was “inactive”.

What follows are molecules tested on Mus musculus (assay: Anticonvulsant activity in albino mouse at 30 mg/kg, ip after 4 hrs by MES test). Settings: not given.
Format: functional, organism-based
Parameters: dose 30 mg/kg
How it was run: as §1
In the case of `COC(=O)[C@@H](NS(=O)(=O)N[C@H](C(=O)OC)C(C)C)C(C)C`, the Activity is reported as “inactive”. With `CCCC(CCC)CN(C(=O)OC(C)(C)C)S(=O)(=O)NCCC(=O)OC` the Activity was “inactive”. With `COC(=O)[C@@H](C)NS(=O)(=O)NC(=O)OC(C)(C)C` the Activity was “inactive”.

The molecules below were run on Mus musculus (assay: Anticonvulsant activity in albino mouse at 100 mg/kg, ip after 4 hrs by MES test). Settings: not given.
Format: functional, organism-based
Parameters: dose 100 mg/kg
How it was run: as §1
For `COC(=O)[C@@H](NS(=O)(=O)N[C@H](C(=O)OC)C(C)C)C(C)C`, the Activity was “inactive”. With `CCCC(CCC)CN(C(=O)OC(C)(C)C)S(=O)(=O)NCCC(=O)OC` the Activity was “inactive”. In the case of `COC(=O)[C@@H](C)NS(=O)(=O)NC(=O)OC(C)(C)C`, the Activity is reported as “inactive”.

Each molecule was assayed on Mus musculus (assay: Anticonvulsant activity in albino mouse at 300 mg/kg, ip after 4 hrs by MES test). Settings: not given.
Format: functional, organism-based
Parameters: dose 300 mg/kg
How it was run: as §1
`COC(=O)[C@@H](NS(=O)(=O)N[C@H](C(=O)OC)C(C)C)C(C)C` was tested, and the Activity was “inactive”. `CCCC(CCC)CN(C(=O)OC(C)(C)C)S(=O)(=O)NCCC(=O)OC` was tested, and the Activity was “inactive”. In the case of `COC(=O)[C@@H](C)NS(=O)(=O)NC(=O)OC(C)(C)C`, the Activity is reported as “inactive”.

These molecules were tested on Mus musculus (assay: Anticonvulsant activity in albino mouse at 30 mg/kg, ip after 0.5 hrs by PTZ test). Settings: not given.
Format: functional, organism-based
Parameters: dose 30 mg/kg
How it was run: as §1
`COC(=O)[C@@H](NS(=O)(=O)N[C@H](C(=O)OC)C(C)C)C(C)C` was tested, and the Activity was “inactive”. `CCCC(CCC)CN(C(=O)OC(C)(C)C)S(=O)(=O)NCCC(=O)OC` was tested, and the Activity was “inactive”. For `COC(=O)[C@@H](C)NS(=O)(=O)NC(=O)OC(C)(C)C`, the Activity was “inactive”.

These molecules were tested on Mus musculus (assay: Anticonvulsant activity in albino mouse at 100 mg/kg, ip after 0.5 hrs by PTZ test). Settings: not given.
Format: functional, organism-based
Parameters: dose 100 mg/kg
How it was run: as §1
`COC(=O)[C@@H](NS(=O)(=O)N[C@H](C(=O)OC)C(C)C)C(C)C` was tested, and the Activity was “inactive”. `CCCC(CCC)CN(C(=O)OC(C)(C)C)S(=O)(=O)NCCC(=O)OC` was tested, and the Activity was “inactive”. In the case of `COC(=O)[C@@H](C)NS(=O)(=O)NC(=O)OC(C)(C)C`, the Activity is reported as “inactive”.

The molecules below were run on Mus musculus (assay: Anticonvulsant activity in albino mouse at 300 mg/kg, ip after 0.5 hrs by PTZ test). Settings: not given.
Format: functional, organism-based
Parameters: dose 300 mg/kg
How it was run: as §1
`COC(=O)[C@@H](NS(=O)(=O)N[C@H](C(=O)OC)C(C)C)C(C)C` was tested, and the Activity was “inactive”. For `CCCC(CCC)CN(C(=O)OC(C)(C)C)S(=O)(=O)NCCC(=O)OC`, the Activity was “inactive”. In the case of `COC(=O)[C@@H](C)NS(=O)(=O)NC(=O)OC(C)(C)C`, the Activity is reported as “inactive”.

What follows are molecules tested on Mus musculus (assay: Anticonvulsant activity in albino mouse at 30 mg/kg, ip after 4 hrs by PTZ test). Settings: not given.
Format: functional, organism-based
Parameters: dose 30 mg/kg
How it was run: as §1
In the case of `COC(=O)[C@@H](NS(=O)(=O)N[C@H](C(=O)OC)C(C)C)C(C)C`, the Activity is reported as “inactive”. `CCCC(CCC)CN(C(=O)OC(C)(C)C)S(=O)(=O)NCCC(=O)OC` was tested, and the Activity was “inactive”. With `COC(=O)[C@@H](C)NS(=O)(=O)NC(=O)OC(C)(C)C` the Activity was “inactive”.

These molecules were tested on Mus musculus (assay: Anticonvulsant activity in albino mouse at 100 mg/kg, ip after 4 hrs by PTZ test). Settings: not given.
Format: functional, organism-based
Parameters: dose 100 mg/kg
How it was run: as §1
`COC(=O)[C@@H](NS(=O)(=O)N[C@H](C(=O)OC)C(C)C)C(C)C` was tested, and the Activity was “inactive”. For `CCCC(CCC)CN(C(=O)OC(C)(C)C)S(=O)(=O)NCCC(=O)OC`, the Activity was “inactive”. With `COC(=O)[C@@H](C)NS(=O)(=O)NC(=O)OC(C)(C)C` the Activity was “inactive”.

What follows are molecules tested on Mus musculus (assay: Anticonvulsant activity in albino mouse at 300 mg/kg, ip after 4 hrs by PTZ test). Settings: not given.
Format: functional, organism-based
Parameters: dose 300 mg/kg
How it was run: as §1
With `COC(=O)[C@@H](NS(=O)(=O)N[C@H](C(=O)OC)C(C)C)C(C)C` the Activity was “inactive”. For `CCCC(CCC)CN(C(=O)OC(C)(C)C)S(=O)(=O)NCCC(=O)OC`, the Activity was “inactive”. `COC(=O)[C@@H](C)NS(=O)(=O)NC(=O)OC(C)(C)C` was tested, and the Activity was “inactive”.

These molecules were tested on Mus musculus (assay: Toxicity in albino mouse at 30 mg/kg, ip after 0.5 hrs by rotarod test). Settings: in vivo.
Format: organism-based
Parameters: dose 30 mg/kg, route intraperitoneal
How it was run: (§2)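 Neurotoxicity was screened by the standardized rotarod test in the ADD phase I protocol. Adult male albino mice (18–23 g) received compound ip in 30% PEG 400 and 10% water at 0.01 mL/g. Animals were tested 0.5 and 4 h post-dose. Result scored as toxic/tested animals.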
For `COC(=O)[C@@H](NS(=O)(=O)N[C@H](C(=O)OC)C(C)C)C(C)C`, the Activity was “Non-toxic”. For `CCCC(CCC)CN(C(=O)OC(C)(C)C)S(=O)(=O)NCCC(=O)OC`, the Activity was “Non-toxic”. With `COC(=O)[C@@H](C)NS(=O)(=O)NC(=O)OC(C)(C)C` the Activity was “Non-toxic”.

What follows are molecules tested on Mus musculus (assay: Toxicity in albino mouse at 100 mg/kg, ip after 0.5 hrs by rotarod test). Settings: in vivo.
Format: organism-based
Parameters: dose 100 mg/kg, route intraperitoneal
How it was run: as §2
`COC(=O)[C@@H](NS(=O)(=O)N[C@H](C(=O)OC)C(C)C)C(C)C` was tested, and the Activity was “Non-toxic”. In the case of `CCCC(CCC)CN(C(=O)OC(C)(C)C)S(=O)(=O)NCCC(=O)OC`, the Activity is reported as “Non-toxic”. For `COC(=O)[C@@H](C)NS(=O)(=O)NC(=O)OC(C)(C)C`, the Activity was “Non-toxic”.

The molecules below were run on Mus musculus (assay: Toxicity in albino mouse at 300 mg/kg, ip after 0.5 hrs by rotarod test). Settings: in vivo.
Format: organism-based
Parameters: dose 300 mg/kg, route intraperitoneal
How it was run: as §2
With `COC(=O)[C@@H](NS(=O)(=O)N[C@H](C(=O)OC)C(C)C)C(C)C` the Activity was “Non-toxic”. With `CCCC(CCC)CN(C(=O)OC(C)(C)C)S(=O)(=O)NCCC(=O)OC` the Activity was “Non-toxic”. In the case of `COC(=O)[C@@H](C)NS(=O)(=O)NC(=O)OC(C)(C)C`, the Activity is reported as “Non-toxic”.

The molecules below were run on Mus musculus (assay: Toxicity in albino mouse at 30 mg/kg, ip after 4 hrs by rotarod test). Settings: in vivo.
Format: organism-based
Parameters: dose 30 mg/kg, route intraperitoneal
How it was run: as §2
In the case of `COC(=O)[C@@H](NS(=O)(=O)N[C@H](C(=O)OC)C(C)C)C(C)C`, the Activity is reported as “Non-toxic”. In the case of `CCCC(CCC)CN(C(=O)OC(C)(C)C)S(=O)(=O)NCCC(=O)OC`, the Activity is reported as “Non-toxic”. `COC(=O)[C@@H](C)NS(=O)(=O)NC(=O)OC(C)(C)C` was tested, and the Activity was “Non-toxic”.

Each molecule was assayed on Mus musculus (assay: Toxicity in albino mouse at 100 mg/kg, ip after 4 hrs by rotarod test). Settings: in vivo.
Format: organism-based
Parameters: dose 100 mg/kg, route intraperitoneal
How it was run: as §2
For `COC(=O)[C@@H](NS(=O)(=O)N[C@H](C(=O)OC)C(C)C)C(C)C`, the Activity was “Non-toxic”. With `CCCC(CCC)CN(C(=O)OC(C)(C)C)S(=O)(=O)NCCC(=O)OC` the Activity was “Non-toxic”. For `COC(=O)[C@@H](C)NS(=O)(=O)NC(=O)OC(C)(C)C`, the Activity was “Non-toxic”.

The molecules below were run on Mus musculus (assay: Toxicity in albino mouse at 300 mg/kg, ip after 4 hrs by rotarod test). Settings: in vivo.
Format: organism-based
Parameters: dose 300 mg/kg, route intraperitoneal
How it was run: as §2
For `COC(=O)[C@@H](NS(=O)(=O)N[C@H](C(=O)OC)C(C)C)C(C)C`, the Activity was “Non-toxic”. For `CCCC(CCC)CN(C(=O)OC(C)(C)C)S(=O)(=O)NCCC(=O)OC`, the Activity was “Non-toxic”. With `COC(=O)[C@@H](C)NS(=O)(=O)NC(=O)OC(C)(C)C` the Activity was “Non-toxic”.
